Assay outcomes: PubChem, several laboratories
Most compounds without a hit are left out; they make up all but 2.9% or so of the library.
RORa activator: activates the human nuclear receptor RORA; CHO-K1 Gal4-RORA LBD luciferase reporter, luminescence; percent increase over mock-subtracted basal signal; P35398; actives 1.5% (n = 65,000); AID 560; activation, % at 10 µM;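 active means activation above the mean of all tested compounds plus 3 SD, cut at about 49% in these data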;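 further: 0% = DMSO-treated RORA cells and 100% = added signal equal to DMSO minus mock-transfected cells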
Target sequence (P35398 whole entry, looked up, the tested form may be a part): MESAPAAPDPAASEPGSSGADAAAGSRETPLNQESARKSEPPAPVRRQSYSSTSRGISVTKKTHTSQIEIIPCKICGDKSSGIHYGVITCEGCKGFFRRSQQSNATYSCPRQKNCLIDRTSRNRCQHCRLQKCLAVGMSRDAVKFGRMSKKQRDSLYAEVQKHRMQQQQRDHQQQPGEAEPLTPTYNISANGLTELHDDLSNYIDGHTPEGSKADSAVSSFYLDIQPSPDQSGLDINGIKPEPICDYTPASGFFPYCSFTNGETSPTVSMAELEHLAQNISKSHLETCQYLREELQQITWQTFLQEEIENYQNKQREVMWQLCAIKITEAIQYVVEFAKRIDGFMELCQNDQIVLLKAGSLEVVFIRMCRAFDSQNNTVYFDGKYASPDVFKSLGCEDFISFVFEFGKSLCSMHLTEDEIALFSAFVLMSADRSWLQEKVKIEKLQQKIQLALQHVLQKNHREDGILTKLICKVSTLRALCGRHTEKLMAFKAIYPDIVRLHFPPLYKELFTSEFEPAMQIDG
SF-1 act: activators of human nuclear receptor SF-1; Q13285; CHO-K1 Gal4-SF-1 LBD luciferase reporter; % increase over DMSO SF-1-specific signal; activation, % at 10 µM; actives 1.9% (n = 65,000); AID 522;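 active means activation above the mean activation of all tested compounds plus 3 SD, cut at about 50% in these data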
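Material: Gal4–SF-1 LBD one-hybrid luciferase reporter in CHO-K1 cells | Amount: 4,000 cells per well | Compound dosing: 10 µM single point, 1% DMSO | Schedule: 20 h compound treatment, 37 °C | Measured by: SteadyLite luciferase luminescence | Evaluation: Percent activation versus DMSO | Control set: DMSO-treated SF-1-transfected cells as negative, DMSO-treated mock-transfected cells lacking SF-1 as background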
Jurkat tox 60K: cytotoxic compounds reducing Jurkat cell viability. actives 1.2% (n = 56,000). inhibition, % at 4 µM. Jurkat E6.1 viability, ATP luminescence, 48 h;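 active means inhibition above the mean inhibition of all tested compounds plus 3 SD, cut at about 28% in these data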
HEK293 NFkB inh: inhibitors of the PMA/ionomycin-induced NF-kB reporter in HEK293 cells | HEK-293 NF-kB luciferase reporter, luminescence | actives 0.21% (n = 62,000) | inhibition, % at 3 µM;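 active means inhibition above the mean of all tested compounds plus 3 SD, cut at about 40% in these data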;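 further: 0% = stimulated DMSO wells and 100% = 10 µM reference inhibitor 5653914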
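System: NF-kB luciferase reporter HEK-293 cells | Replication: Single test | Control set: DMSO vs reference inhibitor | Evaluation: % inhibition | Schedule: 1 h pretreatment, 16 h stimulation, 37 °C | Probe or stimulus: PMA with ionomycin | Compound dosing: One dose, 3 µM | Detection: Luciferase luminescence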
MT1-MMP txn act: activates MT1-MMP transcription | HT1080 MT1-MMP promoter luciferase reporter, luminescence, overnight; stronger effect = higher value | actives 0.16% (n = 86,000) | activation factor at 10 µM;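 active means activation factor of at least 2 for MT1-MMP transcription at 10 µM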
* marks the source's active call; other numbers are inactive results.

`COc1ccc(-c2ccc(=O)n(CC(=O)N3CCN(c4ccccc4OC)CC3)n2)cc1` gave RORa activator -7, SF-1 act 3, Jurkat tox 60K 2, HEK293 NFkB inh 3 and MT1-MMP txn act 1.1.
Screening Brc1ccc(-c2nnc(-c3ccco3)o2)cc1 returned RORa activator 29, SF-1 act 22, Jurkat tox 60K -2, HEK293 NFkB inh -16 and MT1-MMP txn act 1.4.
COCC(C)NCc1ccccc1C (centres undefined) was read as RORa activator -5, SF-1 act -2, Jurkat tox 60K -2, HEK293 NFkB inh 25 and MT1-MMP txn act 1.1.
For Clc1ccc(-n2ncc3c(N4CCCCCC4)ncnc32)cc1 the results were RORa activator -68, SF-1 act -76, Jurkat tox 60K 4 and HEK293 NFkB inh 48*.
`Cc1cc(NCCCN2CCOCC2)n2ncc(-c3ccccc3)c2n1` gave RORa activator 54*, SF-1 act 107*, Jurkat tox 60K -5, HEK293 NFkB inh -26 and MT1-MMP txn act 1.8.
Screening c1ccc(OCCCc2nc(-c3ccncc3)no2)cc1 returned RORa activator -12, SF-1 act -4, Jurkat tox 60K 11, HEK293 NFkB inh -2 and MT1-MMP txn act 1.
For COc1ccc(S(=O)(=O)N2CC3C4C=CC(C4)C3C2)cc1 (centres undefined) the results were RORa activator -21, SF-1 act 5, Jurkat tox 60K 0, HEK293 NFkB inh -6 and MT1-MMP txn act 1.1.
For CCOc1ccc2nc(N3CCC(C(=O)N4CCN(c5ccccn5)CC4)CC3)sc2c1 the results were RORa activator 73*, SF-1 act 15, Jurkat tox 60K 35*, HEK293 NFkB inh 10 and MT1-MMP txn act 1.2.
CN(C)c1ccc(-n2cc3c(=O)n(C)c(=O)n(C)c3c2)cc1 was read as RORa activator 49*, SF-1 act 14, Jurkat tox 60K -5, HEK293 NFkB inh -10 and MT1-MMP txn act 1.5.
`Cc1cc(NC(=O)c2noc3c2CCCC3)no1` gave RORa activator 7, SF-1 act 13, Jurkat tox 60K 6, HEK293 NFkB inh 4 and MT1-MMP txn act 1.3.
Screening CCOC(=O)Cc1cc(=O)n2[nH]c(-c3ccccc3)cc2n1 returned MT1-MMP txn act 1.3.
Screening COc1ccc(-n2c(SCC(=O)Nc3nc(C)cs3)nnc2-c2ccoc2C)cc1 returned MT1-MMP txn act 2.2*.
`Cc1c(C(=O)OCCOC(C)C)[nH]c2c1C(=O)CC(c1ccco1)C2` (centres undefined) gave RORa activator -24, SF-1 act -40, Jurkat tox 60K 100*, HEK293 NFkB inh 48* and MT1-MMP txn act 0.3.
`c1ccc(-c2noc(C3CCCCC3)n2)nc1` gave RORa activator 61*, SF-1 act 56*, Jurkat tox 60K 5, HEK293 NFkB inh -19 and MT1-MMP txn act 1.1.
For COCCCN1C(=O)c2[nH]nc(-c3ccccc3O)c2C1c1cccc(Cl)c1 (centres undefined) the results were RORa activator 18, SF-1 act 30, Jurkat tox 60K 90*, HEK293 NFkB inh 7 and MT1-MMP txn act 0.7.
`CCc1nc(Sc2nc(C)cc(C)n2)c2oc3ccccc3c2n1` gave RORa activator 6, SF-1 act -10, Jurkat tox 60K 5, HEK293 NFkB inh 37 and MT1-MMP txn act 1.4.
Cc1nnc(NC(=O)c2ccco2)s1 was read as RORa activator -3, SF-1 act 5, Jurkat tox 60K -7, HEK293 NFkB inh 0 and MT1-MMP txn act 1.2.
For O=c1c2ccccc2ncn1Cc1nc2ccccc2s1 the results were RORa activator 19, SF-1 act 16, HEK293 NFkB inh 20 and MT1-MMP txn act 1.1.
CC(C)(CNc1ccc([N+](=O)[O-])cc1Cl)CNS(C)(=O)=O was read as MT1-MMP txn act 1.2.
CCC(=NC(C)c1ccccc1)c1c(O)n(C)c(=O)n(C)c1=O (centres undefined) was read as RORa activator -24, SF-1 act -28, Jurkat tox 60K 54*, HEK293 NFkB inh 9 and MT1-MMP txn act 0.9.
O=C(Cc1cn2ccsc2n1)OCc1ccccc1 was read as RORa activator 6, SF-1 act 11, Jurkat tox 60K 24, HEK293 NFkB inh 2 and MT1-MMP txn act 1.
For COc1ccc(-n2ncc3c(N4CCCCC4)ncnc32)cc1 the results were RORa activator -87, SF-1 act -84, Jurkat tox 60K 5 and HEK293 NFkB inh 58*.
For Nc1nc(-c2ccccc2)cc(-c2ccccc2O)n1 the results were RORa activator 49*, SF-1 act 19, Jurkat tox 60K 11, HEK293 NFkB inh -45 and MT1-MMP txn act 1.2.
For CCN(CC)C(=O)Oc1ccc2c(=O)c(-c3ccc(OC)cc3)c(C)oc2c1 the results were RORa activator 60*, SF-1 act 31, Jurkat tox 60K 10, HEK293 NFkB inh 4 and MT1-MMP txn act 1.2.
Screening COc1cccc(-c2noc(-c3cccnc3)n2)c1 returned RORa activator 86*, SF-1 act 22, Jurkat tox 60K 2, HEK293 NFkB inh -28 and MT1-MMP txn act 1.4.
Screening Clc1ccc(OCc2nc(-c3ccncc3)no2)c(Br)c1 returned RORa activator 59*, SF-1 act 44, Jurkat tox 60K 10, HEK293 NFkB inh -54 and MT1-MMP txn act 1.1.
`Cn1c(C(=O)N2CCc3ccccc3C2)cc2oc3ccccc3c21` gave RORa activator 22, SF-1 act 57*, Jurkat tox 60K -1, HEK293 NFkB inh 2 and MT1-MMP txn act 1.3.
CCOc1nc(C)ccc1-c1noc(-c2ccccn2)n1 was read as RORa activator 8, SF-1 act 9, Jurkat tox 60K 2, HEK293 NFkB inh 10 and MT1-MMP txn act 1.2.
Cc1ccc(-n2nnnc2SC(C)C(N)=O)c(C)c1 (centres undefined) was read as RORa activator -17, SF-1 act 3, Jurkat tox 60K 5, HEK293 NFkB inh 14 and MT1-MMP txn act 1.2.
`Oc1ccc(-c2cccc(-c3ccc(O)cc3)n2)cc1` gave RORa activator 52*, SF-1 act 38, Jurkat tox 60K 0, HEK293 NFkB inh 16 and MT1-MMP txn act 1.5.
For CCOC(=O)Cn1c(=O)oc2cc(S(=O)(=O)N3CCc4ccccc43)ccc21 the results were RORa activator 24, SF-1 act -44, Jurkat tox 60K 4, HEK293 NFkB inh -5 and MT1-MMP txn act 1.1.
CN(C)CCNC(=O)c1ccc(CS(=O)(=O)c2ccc(Br)cc2)o1 was read as RORa activator 20, SF-1 act 1, Jurkat tox 60K 0, HEK293 NFkB inh 5 and MT1-MMP txn act 1.2.
